Measurements published in ChEMBL document CHEMBL1781977, “Design and synthesis of 3,5-diarylisoxazole derivatives as novel class of anti-hyperglycemic and lipid lowering agents” (Bioorg Med Chem, 2009).
Activity calls are given as the source filed them. No cut-off for these calls is given here.

Tests used:
Rattus norvegicus [1] = assay: Antihyperglycemic activity in Charles Foster/Wistar albino rat assessed as reduction in blood glucose level at 100 mg/kg, po administered 30 mins before sucrose challenge; type: functional
Outline: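 Male Charles Foster/Wistar rats, 160 ± 20 g, fasted 16 h; animals with glucose 60–80 mg/dl used, 5–6 per group. Given 100 mg/kg orally as suspension in 1.0% gum acacia (controls vehicle alone). Sucrose 10.0 g/kg orally 30 min later. Glucometer readings at 30, 60, 90, 120 min. Percent activity derived from AUC of treated versus control groups.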

Rattus norvegicus [2] = assay: Antihyperglycemic activity against sucrose challenged streptozotocin-induced diabetic Sprague-Dawley albino rat assessed as reduction in blood glucose level at 100 mg/kg, po administered 30 mins before sucrose challenge measured after 5 hrs; type: functional
Outline: (§1)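 Male Sprague Dawley rats, 160 ± 20 g, fasted overnight, given streptozotocin 60 mg/kg ip in 100 mM citrate pH 4.5. Rats with glucose 144–270 mg/dl at 48 h count as diabetic, 5–6 per group. Dosed 100 mg/kg orally in 1.0% gum acacia. Sucrose 2.5 g/kg given 30 min later. Glucose read at 30–300 min and 24 h. Non-responders excluded.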

Rattus norvegicus [3] = assay: Antihyperglycemic activity against sucrose challenged streptozotocin-induced diabetic Sprague-Dawley albino rat assessed as reduction in blood glucose level at 100 mg/kg, po administered 30 mins before sucrose challenge measured after 24 hrs; type: functional; outline: as §1
Mus musculus [4] = species on record: Mus musculus; assay: Antihyperglycemic activity in C57BL/Ks db/db mouse assessed as reduction in blood glucose level measured after 3 days relative to control; type: functional
Rattus norvegicus [5] = assay: Antihyperglycemic activity against sucrose challenged streptozotocin-induced diabetic Sprague-Dawley albino rat assessed as reduction in blood glucose level at 7.5 mg/kg, po administered 30 mins before sucrose challenge; type: functional
Outline: (§2)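 Streptozotocin-diabetic Sprague Dawley rats: streptozotocin 60 mg/kg ip in citrate pH 4.5; rats at 144–270 mg/dl after 48 h used. Oral doses of 7.5–100 mg/kg in 1.0% gum acacia, then sucrose 2.5 g/kg. Glucose measured at 30, 60, 90, 120, 180, 240, 300 and 1440 min. ED50 taken from dose response. Mean ± SD, n = 5; Dunnett's test.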

Rattus norvegicus [6] = assay: Antihyperglycemic activity against sucrose challenged streptozotocin-induced diabetic Sprague-Dawley albino rat assessed as reduction in blood glucose level at 15 mg/kg, po administered 30 mins before sucrose challenge; type: functional; outline: as §2
Rattus norvegicus [7] = assay: Antihyperglycemic activity against sucrose challenged streptozotocin-induced diabetic Sprague-Dawley albino rat assessed as reduction in blood glucose level at 25 mg/kg, po administered 30 mins before sucrose challenge; type: functional; outline: as §2
Rattus norvegicus [8] = assay: Antihyperglycemic activity against sucrose challenged streptozotocin-induced diabetic Sprague-Dawley albino rat assessed as reduction in blood glucose level at 50 mg/kg, po administered 30 mins before sucrose challenge; type: functional; outline: as §2
Rattus norvegicus [9] = assay: Antihyperglycemic activity against sucrose challenged streptozotocin-induced diabetic Sprague-Dawley albino rat assessed as reduction in blood glucose level at 100 mg/kg, po administered 30 mins before sucrose challenge; type: functional; outline: as §1
Rattus norvegicus [10] = assay: Antihyperglycemic activity against sucrose challenged streptozotocin-induced diabetic Sprague-Dawley albino rat assessed as reduction in blood glucose level administered orally 30 mins before sucrose challenge; type: functional; conditions: po; outline: as §2
Mus musculus [11] = assay: Antihyperglycemic activity in C57BL/Ks db/db mouse assessed as reduction in blood glucose level at 100 mg/kg, po measured 6 days post dose by postprandial glucose tolerance test; type: functional; conditions: 144 h
Outline: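 C57BL/KsBom-db mice, 12–18 weeks, 40–50 g, 5 male and 5 female, at 23 °C with 12/12 h light cycle. Treated orally at 100 mg/kg, vehicle 1.0% gum acacia. Day 6 postprandial test: glucose at −0.5 h and 0 h, then at 1, 2, 3, 4 and 6 h after dosing.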

Mus musculus [12] = assay: Antihyperglycemic activity in C57BL/Ks db/db mouse assessed as reduction in blood glucose level at 100 mg/kg, po measured 10 days post dose by postprandial glucose tolerance test; type: functional; conditions: 240 h, in the assay text read “oral glucose tolerance test” for “postprandial glucose tolerance test”
Outline: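 db/db mice (C57BL/KsBom, 12–18 weeks, 40–50 g) given 100 mg/kg orally, vehicle 1.0% gum acacia. Day 10 OGTT after overnight fast: glucose at −30 min and drug given, then glucose at 0 min. Glucose 3 g/kg given, with readings at 30, 60, 90 and 120 min.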

Mus musculus [13] = assay: Antidyslipidemic activity in C57BL/Ks db/db mouse assessed as reduction in plasma triglyceride level at 100 mg/kg, po; type: functional
Outline: (§3)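 db/db mice (C57BL/KsBom, 12–18 weeks, 5 male and 5 female) dosed orally at 100 mg/kg in 1.0% gum acacia. Blood collected on day 8 for serum lipids. Mean ± SD, n = 5, against vehicle-treated db/db controls; Dunnett's test.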

Mus musculus [14] = assay: Antidyslipidemic activity in C57BL/Ks db/db mouse assessed as reduction in plasma cholesterol level at 100 mg/kg, po; type: functional; outline: as §3
Mus musculus [15] = assay: Antidyslipidemic activity in C57BL/Ks db/db mouse assessed as plasma HDL-cholesterol level at 100 mg/kg, po; type: functional; outline: as §3
[16] = molecular target: T1, Tyrosine-protein phosphatase non-receptor type 1 (Homo sapiens, UniProt P18031); assay: Inhibition of protein tyrosine phosphatase-1B at 10 uM incubated for 10 mins using pNPP substrate in presence of 0.01% Triton X-100 by modified Goldstein method
T1 sequence (P18031 whole entry): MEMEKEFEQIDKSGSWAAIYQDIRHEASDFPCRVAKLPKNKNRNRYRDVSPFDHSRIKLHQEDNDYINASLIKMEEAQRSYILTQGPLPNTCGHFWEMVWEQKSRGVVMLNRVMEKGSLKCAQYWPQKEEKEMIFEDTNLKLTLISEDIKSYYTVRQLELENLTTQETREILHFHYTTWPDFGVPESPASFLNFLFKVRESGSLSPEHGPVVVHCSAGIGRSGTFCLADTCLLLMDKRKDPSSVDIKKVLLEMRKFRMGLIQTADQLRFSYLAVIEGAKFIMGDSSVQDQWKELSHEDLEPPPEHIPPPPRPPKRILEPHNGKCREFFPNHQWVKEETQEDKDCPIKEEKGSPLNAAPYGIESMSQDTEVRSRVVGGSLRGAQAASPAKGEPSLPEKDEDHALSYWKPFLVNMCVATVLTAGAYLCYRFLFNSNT
Outline: (§4)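 PTP-1B: compound preincubated 10 min with enzyme, with or without 0.01% Triton X-100. Then 10 mM pNPP in 50 mM HEPES pH 7.0 with 1 mM DTT and 2 mM EDTA, 30 min at 37 °C. Stopped with 0.1 N NaOH; absorbance read at 410 nm. p-Nitrophenolate calculated using ε 1.78 × 10⁴ M⁻¹cm⁻¹. Sodium orthovanadate used as reference.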

[17] = molecular target: T1, Tyrosine-protein phosphatase non-receptor type 1; assay: Inhibition of protein tyrosine phosphatase-1B at 10 uM incubated for 10 mins using pNPP substrate in absence of Triton X-100 by modified Goldstein method; outline: as §4
[18] = molecular target: T2, Tyrosine-protein phosphatase non-receptor type 1 (Homo sapiens) (UniProt P18031); assay: Inhibition of protein tyrosine phosphatase-1B at 10 uM incubated for 10 mins using pNPP substrate by modified Goldstein method; outline: as §4
T2 sequence (whole entry): T1 sequence (P18031 whole entry)

[19] = molecular target: Dipeptidyl peptidase 4 (Homo sapiens) (UniProt P27487); assay: Inhibition of DPP4 assessed as rate of substrate cleavage using Gly-Pro-AMC substrate by spectrofluorometry
Outline: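 DPP-IV activity read by fluorescence at 37 °C, excitation 355 nm and emission 460 nm. Initial rate calculated over the first 15 min as increase in fluorescence intensity.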

[20] = molecular target: T3, Peroxisome proliferator-activated receptor gamma (Homo sapiens) (UniProt P37231); assay: Activation of PPARgamma by receptor transactivation assay
T3 sequence (whole entry): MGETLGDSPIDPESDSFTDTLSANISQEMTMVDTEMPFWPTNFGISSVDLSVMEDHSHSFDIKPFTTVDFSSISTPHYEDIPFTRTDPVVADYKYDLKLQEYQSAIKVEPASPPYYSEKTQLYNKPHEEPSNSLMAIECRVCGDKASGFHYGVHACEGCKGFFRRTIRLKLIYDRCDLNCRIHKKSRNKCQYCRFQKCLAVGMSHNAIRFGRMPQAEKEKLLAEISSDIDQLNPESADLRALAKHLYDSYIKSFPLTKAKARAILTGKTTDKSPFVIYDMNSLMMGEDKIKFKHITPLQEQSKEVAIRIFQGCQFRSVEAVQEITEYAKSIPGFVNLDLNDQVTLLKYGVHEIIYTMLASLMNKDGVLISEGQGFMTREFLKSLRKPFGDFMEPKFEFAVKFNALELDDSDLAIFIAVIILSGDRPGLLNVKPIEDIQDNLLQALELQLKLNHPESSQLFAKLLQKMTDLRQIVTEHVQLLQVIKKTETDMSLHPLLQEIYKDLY

Dipeptidyl peptidase 4 (Homo sapiens), sequence (P27487 whole entry, looked up): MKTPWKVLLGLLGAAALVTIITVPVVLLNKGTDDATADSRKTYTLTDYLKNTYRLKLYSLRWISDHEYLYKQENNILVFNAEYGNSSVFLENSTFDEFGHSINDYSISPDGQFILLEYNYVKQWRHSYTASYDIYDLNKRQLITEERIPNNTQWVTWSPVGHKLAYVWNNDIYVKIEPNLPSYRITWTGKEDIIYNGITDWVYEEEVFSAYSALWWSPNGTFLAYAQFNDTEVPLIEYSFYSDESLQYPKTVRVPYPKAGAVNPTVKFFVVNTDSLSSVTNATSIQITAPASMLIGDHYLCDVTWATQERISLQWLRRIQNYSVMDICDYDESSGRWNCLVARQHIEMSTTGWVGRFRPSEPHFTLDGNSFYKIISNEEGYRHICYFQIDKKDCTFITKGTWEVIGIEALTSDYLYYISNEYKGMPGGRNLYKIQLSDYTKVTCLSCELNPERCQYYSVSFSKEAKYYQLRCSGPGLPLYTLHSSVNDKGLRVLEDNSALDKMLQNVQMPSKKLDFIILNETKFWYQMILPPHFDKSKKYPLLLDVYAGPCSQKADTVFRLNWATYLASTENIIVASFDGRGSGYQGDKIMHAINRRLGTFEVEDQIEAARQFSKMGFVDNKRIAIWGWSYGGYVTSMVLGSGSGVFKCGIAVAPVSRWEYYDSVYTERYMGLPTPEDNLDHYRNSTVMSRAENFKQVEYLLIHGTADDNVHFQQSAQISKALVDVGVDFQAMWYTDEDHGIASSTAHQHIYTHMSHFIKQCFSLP

IC50 [16]	IC50 [17]	inhibition [18]	inhibition [19]	Activity [20]	SMILES	inhibition in vivo at 100 mg/kg (Rattus norvegicus [1])	inhibition in vivo at 100 mg/kg (Rattus norvegicus [2])	inhibition in vivo at 100 mg/kg (Rattus norvegicus [3])	inhibition (INH) (Mus musculus [4])	inhibition in vivo at 7.5 mg/kg (Rattus norvegicus [5])	inhibition in vivo at 15 mg/kg (Rattus norvegicus [6])	inhibition in vivo at 25 mg/kg (Rattus norvegicus [7])	inhibition in vivo at 50 mg/kg (Rattus norvegicus [8])	inhibition in vivo at 100 mg/kg (Rattus norvegicus [9])	ED50 (Rattus norvegicus [10])	inhibition in vivo at 100 mg/kg (Mus musculus [11])	inhibition in vivo at 100 mg/kg (Mus musculus [12])	inhibition in vivo at 100 mg/kg (Mus musculus [13])	inhibition in vivo at 100 mg/kg (Mus musculus [14])	Activity (Mus musculus [15])
9 µM	8.8 µM	76.3%	inactive	inactive	COc1ccc(-c2cc(-c3ccccc3)no2)c(OCCN2CCCCC2)c1	27.6%	17.6%	18.7%	18.5%	9.8%	12.6%	14%	16.7%	20.7%	64.5 mg/kg	17.4%	16.1%	-7.5%	-12.2%	1.3%
1.51 µM	1.5 µM	99.2%	inactive	–	COc1ccc(-c2cc(-c3ccccc3)no2)c(OCCN2CCCC2)c1	36.9%	27.7%	28.7%	22.8%	11.5%	13.7%	15.2%	18.5%	27.7%	54.8 mg/kg	21.4%	21.6%	-10.5%	-17.6%	3%
